Laboratory results from publication PMC3016465 (Proteins, 2011).
Entries after “also recorded” stand apart in the source; their conditions may differ.

Assays:
Aβ = details: cited from earlier work
AβO = experiment: EPR of position 264 spin-labeled apoE with HDL or VLDL, with or without AβO; format: binding; details: for EPR response to AβO in presence of HDL / VLDL: apoE 30 μM, HDL or VLDL 850 mg/dL, oligomeric Aβ(1-40) 100 μM, one hour at 37 °C; for EPR response to HDL / VLDL without AβO: apoE spin-labeled at 264, HDL or VLDL, Supplemental Figure S2
How it was run: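 Human apoE isoforms (Cys at 264) expressed in E. coli BL21(DE3)AI, purified from inclusion bodies in 8 M urea, labeled with MTS-SL and refolded into PBS pH 7.4. HDL or VLDL came from postprandial human plasma by ultracentrifugation. […] Samples were incubated, then run as X-band EPR (loop-gap resonator, sealed quartz capillary), with vehicle controls.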

Aβ^(26TOAC) = experiment: EPR of Aβ^; format: binding; details: apoE 30 μM; 40 μM Aβ (1 part Aβ^(26TOAC) to 3 parts native Aβ(1-40)), scanned immediately after introduction into aqueous buffer
VLDL and HDL = details: ref [10]; cited from earlier work
[1] = Circular dichroism of spin-labeled apoE; format: physicochemical; details: spin-labeled W264C apoE4 vs wt apoE4; Supplementary Material
Aβ fibrils = details: in vitro; ref [19]; cited from earlier work
[2] = system: neuronal death / neurite outgrowth; details: independent of Aβ; ref [15]; cited from earlier work
[3] = Atomic force microscopy of oligomers; format: physicochemical
N2a cells = experiment: MTT cytotoxicity assay; format: cell-based; details: oligomeric peptide, one day after addition

Substance: E3-like protein: apoE3-like protein: R112->S mutation in the apoE4-W264C template
- propensity to form SDS-resistant complex with Aβ (Aβ; E3-like mutant (Cys112→Ser) relative to apoE4, ref [29]): higher (relative to apoE4) propensity to form an SDS-resistant complex with Aβ
- EPR response to AβO in presence of HDL / VLDL (AβO): the influence of AβO on the E3-like protein is clearly greater in the presence of HDL
- EPR response to HDL / VLDL without AβO (AβO): becomes more ordered; where the spectra of spin-labeled 264 are similarly broadened by HDL and VLDL
- effect of apoE on the Aβ^(26TOAC) EPR spectrum (Aβ^(26TOAC)): Only the E3-like protein induces a broadening of the Aβ^(26TOAC) spectra

Substance: apoE4: h_apoE4 protein containing the W264->Cys (apoE4-W264C) substitution
- lipoprotein preference (VLDL and HDL): preference of E4 to bind VLDL over HDL
- association with Aβ, SDS-resistant apoE-Aβ on gels (Aβ; in vitro, ref [13]): higher apoE4 association in vitro
- affinity of lipid-free apoE4 for Aβ vs apoE3 (Aβ; lipid-free apoE, ref [14],[19]): binds Aβ with a higher affinity than apoE3 and promotes fibrillization of Aβ
- CD analysis of spin-labeled protein [1]: indistinguishable from wt apoE4
- stimulation of Aβ fibril assembly (Aβ fibrils): in vitro assembly of Aβ fibrils is stimulated by apoE, and more so by the E4 isoform
- neuronal death [2]: induces neuronal death and forms large fibril-like assemblies
- EPR response to AβO in presence of HDL / VLDL (AβO): slightly stronger binding effect of apoE4 to AβO in the presence of VLDL than HDL
- EPR response to HDL / VLDL without AβO (AβO): shows little change with HDL, and a slight increase in amplitude with VLDL
- effect of apoE on the Aβ^(26TOAC) EPR spectrum (Aβ^(26TOAC)): produces a spectrum that is identical to TOAC-labeled sample added to PBS alone; also recorded: had no significant effect on the Aβ^(26TOAC) spectrum

Substance: AβO: soluble Aβ oligomer
- time to formation of fibrillar aggregates after spotting ([3]; AFM, AβO 50 μM, on mica surface): ≤ 1 min
- average volume of initial AβO species ([3]; AFM, set of 11, assuming simple spherical particle): 203 ± 26 nm^3
- upper limit of oligomer size ([3]; efficient packing of the peptide in the particle is unlikely): ≤ 30 -mer
- protein mass of AβO particle ([3]; estimated from AFM volume, if packed similar to a globular protein): ~ 160 kD

Substance: Aβ(1-40): native Aβ(1-40) peptide (Bachem Cat # 1194.0001)
- cell death (N2a cells): 60-75%
